Results on seven compounds are retold here after ChEMBL document CHEMBL5346864, “Identification of L. infantum trypanothione synthetase inhibitors with leishmanicidal activity from a (non-biased) in-house chemical library” (Eur J Med Chem, 2022).

The subject of data set [1] is Leishmania infantum. As to the kind of experiment: Increase in the intracellular superoxide radical concentration in Leishmania infantum axenic amastigotes at 1 uM incubated for 2 hrs by DHE-derived flow cytometry. The data set is classed as functional, cell-based.
The subject of data set [2] is Leishmania infantum. As to the kind of experiment: Anti-leishmanial activity against GFP-expressing Leishmania infantum axenic amastigotes infected in human THP-1 cells assessed as reduction in live intracellular GFP+ amastigotes measured after 72 hrs by fluorescence based analysis. The data set is classed as functional, organism-based. As to conditions: THP-1, 72 h. The essentials:
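THP-1 monocytes differentiated 24 h with 100 ng/mL PMA, infected 24 h with GFP-expressing L. infantum axenic amastigotes (5 × 10^6/mL), non-internalized parasites removed by washes and a 24 h horse-serum challenge. Treatment for 72 h at 37 °C in RPMI with 10% horse serum. SDS lysis; live (propidium iodide-negative) GFP+ amastigotes counted by flow cytometry, normalized to vehicle, EC50 by two-parameter fit; three independent experiments.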

Data set [3] relates to Leishmania infantum. The experiment in a line: Induction of plasma membrane depolarization in Leishmania infantum axenic amastigotes at 1 uM incubated for 2 hrs by DiBAC4(3)-derived flow cytometry. For orientation: In flow cytometry, cells or beads pass a laser one at a time.
Data set [4] has as its system Leishmania infantum. As to the kind of experiment: Leishmanicidal activity against Leishmania infantum axenic amastigotes (MCAN/ES/89/IPZ229/1/89) assessed as inhibition of parasite proliferation measured after 24 hrs by resazurin dye based fluorescence analysis. It counts as functional, organism-based. As to conditions: MCAN/ES/89/IPZ229/1/89, 24 h. The essentials:
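L. infantum MCAN/ES/89/IPZ229/1/89 axenic amastigotes (M199-based medium, pH 5.4, 37 °C) from log cultures seeded at 10^6/mL and treated 24 h at 37 °C. Resazurin added for a further 24 h; fluorescence read at ex 560/em 590 nm, normalized to vehicle, EC50 from two-parameter fit; triplicate in three independent experiments.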
(Resazurin is reduced to fluorescent resorufin, in cell work by metabolically active cells.)

In data set [5] the test system is Leishmania infantum. The experiment in a line: Induction of mitochondrial inner membrane depolarization in Leishmania infantum axenic amastigotes at 5 uM incubated for 2 hrs by TMRM-derived flow cytometry.
Data set [6] in a line: Selectivity index, ratio of CC50 for cytotoxicity against human HepG2 cells to EC50 for Anti-Leishmanial activity against GFP-expressing Leishmania infantum axenic amastigotes infected in human THP-1 cells. The data set is classed as toxicity, cell-based. As to conditions: read-out: Ratio CC50/EC50.
The nature of data set [7]: Cytotoxicity against human HepG2 cells assessed as reduction in cell proliferation measured after 72 hrs by crystal violet staining based analysis. The data set is classed as toxicity.
Data set [8] can be described thus: Inhibition of N-terminal His6-tagged recombinant Leishmania infantum promastigotes (MCAN/ES/89/IPZ229/1/89) TryS expressed in Escherichia coli BL21(DE3) Rossetta by BIOMOL Green reagent based assay. The method, boiled down:
(§1)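 Recombinant His-LiTryS at 25 nM final, 100 mM HEPES pH 8, 0.5 mM EDTA, 10 mM MgCl2, 100 µM DTT, 2% DMSO, 37 °C, 30 min. Saturating substrates: 150 µM ATP, 100 µM GSH, 2 mM Spd or 500 µM GspdSH. […] Phosphate via BIOMOL Green, A650; 6-point curves, triplicate, three experiments.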

Data set [9] is described as follows: Inhibition of N-terminal His6-tagged recombinant Leishmania infantum promastigotes (MCAN/ES/89/IPZ229/1/89) TryS expressed in Escherichia coli BL21(DE3) Rossetta using saturating concentrations of ATP and Spd and Km concentration of GSH as substrate measured after 30 mins by BIOMOL Green reagent based assay.
The nature of data set [10]: Inhibition of N-terminal His6-tagged recombinant Leishmania infantum promastigotes (MCAN/ES/89/IPZ229/1/89) TryS expressed in Escherichia coli BL21(DE3) Rossetta using saturating concentrations of GSH and Spd and Km concentration of ATP as substrate measured after 30 mins by BIOMOL Green reagent based assay.
Data set [11] is described as follows: Inhibition of N-terminal His6-tagged recombinant Leishmania infantum promastigotes (MCAN/ES/89/IPZ229/1/89) TryS expressed in Escherichia coli BL21(DE3) Rossetta using saturating concentrations of ATP, GSH and GspdSH as substrate measured after 30 mins by BIOMOL Green reagent based assay. The method, boiled down: as §1
Data set [12] is described as follows: Inhibition of N-terminal His6-tagged recombinant Leishmania infantum promastigotes (MCAN/ES/89/IPZ229/1/89) TryS expressed in Escherichia coli BL21(DE3) Rossetta using saturating concentrations of ATP and GSH and Km concentration of Spd as substrate measured after 30 mins by BIOMOL Green reagent based assay.
Data set [13] can be described thus: Inhibition of N-terminal His6-tagged recombinant Leishmania infantum promastigotes (MCAN/ES/89/IPZ229/1/89) TryS expressed in Escherichia coli BL21(DE3) Rossetta using saturating concentrations of ATP, GSH and Spd as substrate measured after 30 mins by BIOMOL Green reagent based assay. The essentials: as §1
Data set [14] can be described thus: Inhibition of N-terminal His6-tagged recombinant Leishmania infantum promastigotes (MCAN/ES/89/IPZ229/1/89) TryS expressed in Escherichia coli BL21(DE3) Rossetta using saturating concentrations of ATP and GSH and Km concentration of GspdSH as substrate measured after 30 mins by BIOMOL Green reagent based assay.
Data set [15] can be described thus: Competitive inhibition of N-terminal His6-tagged recombinant Leishmania infantum promastigotes (MCAN/ES/89/IPZ229/1/89) TryS expressed in Escherichia coli BL21(DE3) Rossetta with fixed concentration of ATP and GSH and varying concentrations of GspdSH as substrate measured after 30 mins by Lineweaver-Burk double-reciprocal plot analysis. The method, boiled down: (§2)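 Recombinant His-tagged LiTryS (62.5 nM added to start) in 100 mM HEPES pH 8, 50 µL, 37 °C, 30 min; phosphate read with BIOMOL Green at 650 nm. Four inhibitor concentrations crossed with four varied substrate levels, no enzyme preincubation. […] Lineweaver-Burk analysis, three experiments.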

The nature of data set [16]: Competitive inhibition of N-terminal His6-tagged recombinant Leishmania infantum promastigotes (MCAN/ES/89/IPZ229/1/89) TryS expressed in Escherichia coli BL21(DE3) Rossetta with fixed concentration of Spd and GSH and varying concentrations of ATP as substrate measured after 30 mins by Lineweaver-Burk double-reciprocal plot analysis. The essentials:
as §2

Data set [17] can be described thus: Mixed inhibition of N-terminal His6-tagged recombinant Leishmania infantum promastigotes (MCAN/ES/89/IPZ229/1/89) TryS expressed in Escherichia coli BL21(DE3) Rossetta with fixed concentration of ATP and GSH and varying concentrations of GspdSH as substrate measured after 30 mins by Lineweaver-Burk double-reciprocal plot analysis. The method, boiled down:
as §2

Activity calls are given as the source filed them. The rule behind the calls is not given here.

As a reminder, the EC50 is the concentration at which the effect is half-maximal. As a reminder, the CC50 is the concentration giving 50% cytotoxicity. A word on the IC50: it is the concentration needed to halve the response being measured. Regarding `CCCCCCCCCCCCCCCCOP(=O)([O-])OCC[N+](C)(C)C` [MILTEFOSINE], the outcome in the data set on Leishmania infantum [1], in the data set with Leishmania infantum [3] and in the data set with Leishmania infantum [5] was Active. For the same compound, the EC50 in the data set with Leishmania infantum [2] was found to be 0.7 µM; with Leishmania infantum [4], 0.5 µM. Besides, the selectivity ratio in [6] was > 107. Besides, the CC50 at 72 h in data set [7] was > 75 µM. For the same compound, the half-inhibitory concentration (IC50) in data set [8] stood at 45.6 µM.
As to `CCCCCCCCCCCCCCOc1ccc(C[N+](C)(C)C2CCCC2)cc1OC`, the outcome in the data set on Leishmania infantum [1], in the data set with Leishmania infantum [3] and in the data set with Leishmania infantum [5] was Active. For the same compound, the IC50 stood at 7.8 µM in [9]; 7.3 µM in data set [10]; 7.1 µM in data set [11]; 5.5 µM in [12]; 7.9 µM in data set [13]; 3.8 µM in data set [14]. The EC50 came to 0.6 µM in the data set on Leishmania infantum [2] and 0.4 µM in the data set with Leishmania infantum [4]. The selectivity ratio in data set [6] turned out to be 35.5. Moreover, in [7], the CC50 at 72 h came to 21.3 µM.
`CCCCCCCCCCCCCCCOc1cc(C[N+](C)(C)C2CCCC2)ccc1OCCCCCCCCCCCCCC`: the IC50 worked out at 8.7 µM in [9]; 8.9 µM in [10]; 7.5 µM in data set [11]; 8.4 µM in data set [12]; 9.8 µM in data set [13]; 6 µM in data set [14]. Besides, in the data set on Leishmania infantum [4], the EC50 is > 75 µM.
Consider `O=C(O[C@@H]1OC[C@@H](OC(=O)c2ccc(O)c(O)c2O)[C@@H](OC(=O)c2ccc(O)c(O)c2O)[C@H]1OC(=O)c1ccc(O)c(O)c1O)c1ccc(O)c(O)c1O`, for which the half-inhibitory concentration (IC50) in data set [9] stood at 6.7 µM; in data set [10], 7.1 µM; in data set [11], 5.9 µM; in data set [12], 4.7 µM; in data set [13], 5.4 µM; in data set [14] it was 5.1 µM. Further, the EC50 in the data set on Leishmania infantum [4] was found to be 47.6 µM.
One may read the Ki as the dissociation constant of the complex between target and ligand, obtained from inhibition or displacement. Regarding `NCCCCc1cn(-c2ccc(-c3nc(-c4ccc(Oc5ccccc5)cc4)c(-c4ccccc4)s3)c(OCCN3CCNC3=O)c2)nn1`, the Ki came out at 3.9 µM in [15] and 5.4 µM in data set [16]. Also, the IC50 came out at 14.2 µM in data set [9]; 8.7 µM in data set [10]; 16.2 µM in data set [11]; 10.9 µM in [12]; 14.8 µM in [13]; 10.7 µM in data set [14]. Moreover, the EC50 was 13.5 µM in the data set on Leishmania infantum [2] and 21.5 µM in the data set on Leishmania infantum [4]. Also, the selectivity ratio in [6] was found to be 1.2. Moreover, the CC50 at 72 h in data set [7] was 15.9 µM.
Regarding `CCCCCCCCCCCC(=O)NC(COC(=O)c1ccc(OCCN)c(OCCN)c1)COC(=O)c1cc(OCCN)c(OCCN)c(OCCN)c1` (stereo unspecified), the Ki in [15] was 2.6 µM. Moreover, the IC50 in data set [9] was 14.6 µM; in [10], 13.4 µM; in [11], 7.2 µM; in data set [12], 9.9 µM; in data set [13], 14.8 µM; in data set [14] it was 4.9 µM. Moreover, the figures for the EC50 in the data set with Leishmania infantum [2] and in the data set with Leishmania infantum [4] were 17.9 µM and 7.3 µM, respectively. For the same compound, the selectivity ratio in data set [6] was > 4.2. In addition, in data set [7], the half-maximal cytotoxic concentration (CC50) at 72 h is > 75 µM.
As to `O=C(OC[C@H]1O[C@H](O[C@H]2O[C@H](COC(=O)c3cc(O)c(O)c(O)c3)[C@@H](OC(=O)c3cc(O)c(O)c(O)c3)[C@H](OC(=O)c3cc(O)c(O)c(O)c3)[C@H]2OC(=O)c2cc(O)c(O)c(O)c2)[C@H](OC(=O)c2cc(O)c(O)c(O)c2)[C@@H](OC(=O)c2cc(O)c(O)c(O)c2)[C@@H]1OC(=O)c1cc(O)c(O)c(O)c1)c1cc(O)c(O)c(O)c1`, the Ki in data set [17] worked out at 0.8 µM. Besides, the IC50 came to 5.4 µM in [9]; 5.4 µM in data set [10]; 2.2 µM in [11]; 5.6 µM in [12]; 4.4 µM in [13]; 2 µM in data set [14]. For the same compound, the EC50 in the data set on Leishmania infantum [4] stood at 43.7 µM.
